According to paper PMC10413622 (Nuclear medicine and biology, 2022):
pIC50: −log10 of the molar value. Entries after “also recorded” stand apart in the source; their conditions may differ.

Experiments:
[1] = determined at pH 6.8; cited from earlier work
Caco-2 cells = test: Caco-2 permeability assay; format: in vitro ADME; conditions: 10 μM, pH 7.4, 2 h
Summary of the method: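 Caco-2 cells grown in DMEM under 5% CO₂, seeded at 5 × 10⁵/well on polycarbonate filter inserts and differentiated 21 ± 4 days. Test compound at 10 μM final in HBSS with 25 mM HEPES, pH 7.4, 37 °C, added donor side. A→B and B→A runs were done with and without elacridar. Receiver was sampled over 2 h and donor at 0 and 2 h, then analysed by LC-MS/MS. Papp = […]/(A × C₀,donor) × 10⁶.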

P2Y12R = conditions: read-out: IC50 (affinity); cited from earlier work
[2] = system: other purinergic receptors; conditions: cited from earlier work
[3] = Microsome stability assay; format: in vitro ADME, mouse; conditions: 1 μM test compound, NADPH, 37 °C
Summary of the method: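 Mouse liver microsomes in 100 mM K₃PO₄ pH 7.4 with 10 mM MgCl₂ and 1 μM test compound were pre-incubated 10 min at 37 °C. Reactions were started with 1 mM NADPH. They were quenched at 0, 10, 20 and 40 min with stop solution in acetonitrile, centrifuged at 4000g for 20 min, diluted in 0.1% formic acid and quantified by LC-MS/MS.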

[4] = In vitro human plasma stability of radiotracer; format: in vitro ADME; conditions: 37 °C, HPLC
Summary of the method: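 Formulated radiotracer (46 μCi) was mixed into human plasma, with aliquots held at 37 °C. Aliquots were quenched at 0, 5, 15, 30 and 60 min with ice-cold MeCN and centrifuged at 12,500g for 10 min. Supernatant went to radio-HPLC (C18, 70–95% MeCN with 0.1% TFA over 15 min). Controls of tracer without plasma were run at 0 and 60 min.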

[5] = MicroPET imaging in rhesus macaque; format: in vivo; conditions: rhesus macaque n = 1, i.v. bolus, 60 min dynamic scan
Summary of the method: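 One mature female rhesus monkey (9.36 kg) was anaesthetised with Telazol, intubated, and maintained on isoflurane, with a hind-limb venous catheter and head secured. Tracer 4.90 mCi was given as a bolus over 1 min. The brain was imaged for 60 min (5×1, 2×2.5, 2×5, 4×10 min frames), with attenuation and scatter correction and 3D MAP reconstruction. A whole-brain volumetric ROI drawn on the summed image gave the TAC.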

[6] = mouse, in vivo, 1 h
[7] = Stability of radiotracer in formulation; format: physicochemical
[8] = Dynamic PET/CT imaging in mice; format: in vivo, mouse
Summary of the method: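 Subjects were female C57BL/6 wild-type mice aged 3 months and one male P2Y12R total-KO mouse (C57BL/6 background, 11 months), under isoflurane (2–3.5% induction, 1–2.5% maintenance). Tracer was given by tail vein at 300 μCi, formulated in saline with 10% ethanol. Imaging was 60 min list-mode dynamic PET (4×15 s, 4×1 min, 11×5 min), OSEM-3D with scatter and attenuation correction, then CT. ROIs were applied to dynamic data to give TACs in %ID/g.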

[9] = mice, i.v., 5 min post injection

Structure (SMILES)	logD [1]	Caco-2 efflux ratio BA/AB (Caco-2 cells)	Caco-2 apparent permeability AB (Caco-2 cells; A→B)	pIC50 (P2Y12R)	selectivity for P2Y12R over other purinergic receptors [2]	half-life in mouse liver microsomes [3] [min]	loss of parent / radio-metabolites in human plasma ([4]; 0-60 min incubation)	intact tracer after incubation in human serum ([4]; 60 min incubation) [%]	peak brain uptake (PET) [5] [SUV]	ex vivo biodistribution, blood [6]	ex vivo biodistribution, brain [6]	ex vivo biodistribution, liver [6] [%ID/g]	intact tracer after incubation in formulation ([7]; 90 min in formulation (saline with 10% ethanol)) [%]	time stable in formulation and resistant to radiolysis ([7]; post end-of-synthesis) [min]	CNS uptake in P2Y12R knockout mouse (PET) ([8]; P2Y12R total KO male mouse n = 1, 60 min dynamic scan)	brain uptake (PET) [8, 9] [%ID/g]	liver uptake (PET) [8, 9] [%ID/g]	brain peak uptake (PET) ([8]; naïve wild-type mice n = 3, i.v., 15 s post injection) [%ID/g]
CCOC(=O)c1cc(C#N)c(N2CCC(C(=O)NS(=O)(=O)Cc3ccccc3)CC2)nc1C [AZD1283]	2.8	5.3	4.48	7.96	selective for P2Y12R over other purinergic receptors	37	–	–	–	–	–	–	–	–	–	–	–	–
CCOC(=O)c1cc([11C]#N)c(N2CCC(C(=O)NS(=O)(=O)Cc3ccccc3)CC2)nc1C [[^11C]AZD1283]	–	–	–	–	–	–	no loss of parent or detection of radio-metabolites; also recorded: no loss of parent tracer or appearance of radio-metabolites	> 99	0.37	0.9% ± 0.40 %ID/g	0.02% ± 0.01 %ID/g	106 ± 29.70	> 99	> 90	no CNS uptake	0.55 ± 0.37	58.28 ± 18.75	3.46 ± 2.0
